Results taken from ChEMBL document CHEMBL3232966, “A new potential approach to block HIV-1 replication via protein-protein interaction and strand-transfer inhibition” (Bioorg Med Chem, 2014).
Calls of active or inactive are those of the source. No cut-off for these calls is given here.

How the values were obtained:
[1] = Inhibition of His-6-tagged HIV-1 integrase-recombinant flag-tagged LEDGF/p75 (unknown origin) interaction after 1hr by AlphaScreen assay
Method in brief: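 AlphaScreen. Ni-chelate acceptor and anti-flag donor beads were added (20 µg/ml each final), then incubated 1 h at 30 °C in low light. Acceptor-bead light emission was read.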

[2] = biological target: Human immunodeficiency virus type 1 integrase (Human immunodeficiency virus 1, UniProt Q7ZJM1); assay: Inhibition of HIV-1 integrase strand transfer activity using 3'-end biotin labelled oligonucleotide/5'-end digoxigenin labelled oligonucleotide as substrate after 1 hr by ELISA
Sequence of Human immunodeficiency virus type 1 integrase (Q7ZJM1 whole entry): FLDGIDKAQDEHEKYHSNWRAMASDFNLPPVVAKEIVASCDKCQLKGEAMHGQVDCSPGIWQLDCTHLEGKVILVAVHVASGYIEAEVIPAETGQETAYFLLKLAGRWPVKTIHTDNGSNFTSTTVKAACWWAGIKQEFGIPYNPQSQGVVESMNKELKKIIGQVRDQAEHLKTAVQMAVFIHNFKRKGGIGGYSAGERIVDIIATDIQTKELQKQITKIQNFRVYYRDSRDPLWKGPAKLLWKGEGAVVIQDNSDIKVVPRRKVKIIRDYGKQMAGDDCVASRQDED
Method in brief: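 ELISA strand-transfer assay. Integrase (diluted in 750 mM NaCl, 10 mM Tris pH 7.6, 10% glycerol, 1 mM β-mercaptoethanol; 1.6 µM) was mixed with annealed oligonucleotides (7 nM): a 3'-biotin strand plus a 5'-digoxigenin strand lacking 3'-terminal GT. Buffer contained MgCl2, DTT, HEPES pH 7.5, 5% PEG and 15% DMSO. Incubation 1 h at 37 °C, NaOH denaturation, detection on avidin-coated plates.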

[3] = Inhibition of His-6-tagged HIV-1 integrase-recombinant flag-tagged LEDGF/p75 (unknown origin) interaction at 100 uM after 1hr by AlphaScreen assay
[4] = Cytotoxicity against human MT4 cells assessed as cell viability by MTT assay; assay type: cell-based
Method in brief: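 Uninfected MT-4 lymphocytes exposed to fivefold serial compound dilutions, run in parallel with the antiviral test. Viability read by MTT reduction to formazan by mitochondrial dehydrogenase, measured spectrophotometrically. CC50 = concentration lowering MT-4 viability by 50%.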

[5] = Selectivity index, ratio of CC50 for human MT4 cells to EC50 for HIV-1 3B; assay type: toxicity, cell-based; details: read-out: Ratio CC50/EC50
Method in brief: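 Ratio CC50/EC50. CC50 comes from the MTT viability assay on uninfected MT-4 cells. EC50 comes from the MTT protection assay on MT-4 cells infected with HIV(IIIB).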

[6] = system: Human immunodeficiency virus 1; assay: Antiviral activity against HIV-1 3B infected in MT4 cells assessed as inhibition of virus-induced cytopathic effect by MTT assay; assay type: functional, organism-based; details: Human immunodeficiency virus 1, 3B
Method in brief: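 MT-4 lymphocytes infected with 100–300 CCID50 of HIV(IIIB) stock (CCID50 titrated on MT-4 cells), with fivefold serial compound dilutions. Protection against virus-induced cytopathic effect read by MTT reduction to formazan, measured spectrophotometrically. EC50 = concentration giving 50% protection against CPE.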

SMILES | IC50 [1] [µM] | IC50 [2] [µM] | inhibition [3] | CC50 [4] [µM] | selectivity ratio [5] | EC50 [6] [µM]
O=C(O)/C(O)=C/C(=O)c1cn(Cc2ccc(C(F)(F)F)cc2)c2ccc(F)cc12 | 17.8 | 1.55 | 77% | 15 | 2 | 7.83
Cc1cc(C)c(Cn2cc(C(=O)C3=C(O)C(=O)OC3)c3cc(Cl)ccc32)c(C)c1 | 23.6 | – | 85% | 40.5 | 2 | 19.8
COc1ccc2c(c1)c(C(=O)/C=C(\O)C(=O)O)cn2Cc1cc(C)cc(C)c1 | 53.9 | 1.09 | 89% | 51 | 23 | 2.24
COc1ccc2c(c1)c(C(=O)C1=C(O)C(=O)OC1)cn2Cc1cc(C)cc(C)c1 | – | – | 66% | – | – | –
O=C1OCC(C(=O)c2cn(Cc3ccc(C(F)(F)F)cc3C(F)(F)F)c3ccc(Cl)cc23)=C1O | 21.5 | – | 86% | – | – | –
CC(C)(C)c1ccc(Cn2cc(C(=O)C3=C(O)C(=O)OC3)c3cc(F)ccc32)cc1 | 36.2 | – | 96% | – | – | –
COc1ccc2c(c1)c(C(=O)C1=C(O)C(=O)OC1)cn2Cc1ccc(-c2ccccc2)cc1 | – | – | 51% | – | – | –
Cc1cc(C)cc(Cn2cc(C(=O)/C=C(\O)C(=O)O)c3cc(Cl)ccc32)c1 | – | – | inactive | > 125 | > 2 | 56.1
COc1ccc2c(c1)c(C(=O)C1=C(O)C(=O)OC1)cn2Cc1ccc(C(C)(C)C)cc1 | 17.1 | – | 93% | – | – | –
COc1ccc2c(c1)c(C(=O)/C=C(\O)C(=O)O)cn2Cc1ccc(-c2ccccc2)cc1 | > 100 | – | 59% | – | – | –
COc1ccc2c(c1)c(C(=O)/C=C(\O)C(=O)O)cn2Cc1ccc(C(F)(F)F)cc1C(F)(F)F | – | – | 33% | – | – | –
O=C1OCC(C(=O)c2cn(Cc3ccc(C(F)(F)F)cc3)c3ccc(F)cc23)=C1O | 12.2 | – | 65% | – | – | –
O=C(O)/C(O)=C/C(=O)c1cn(Cc2ccc(-c3ccccc3)cc2)c2ccc(Cl)cc12 | – | – | 31% | – | – | –
Cc1cc(C)c(Cn2cc(C(=O)/C=C(\O)C(=O)O)c3cc(F)ccc32)c(C)c1 | 15.2 | 2.51 | 71% | 104 | 21 | 5.14
O=C(O)/C(O)=C/C(=O)c1cn(Cc2ccc(C(F)(F)F)cc2)c2ccc(Cl)cc12 | 32.9 | 0.26 | 80% | 23 | 5 | 5.09
COc1ccc2c(c1)c(C(=O)/C=C(\O)C(=O)O)cn2Cc1ccc(C(F)(F)F)cc1 | – | – | 40% | – | – | –
COc1ccc2c(c1)c(C(=O)/C=C(\O)C(=O)O)cn2Cc1c(C)cc(C)cc1C | 33.1 | 0.42 | 72% | 23.5 | 8 | 3.23
Cc1cc(C)c(Cn2cc(C(=O)C3=C(O)C(=O)OC3)c3cc(F)ccc32)c(C)c1 | 5.6 | – | 81% | 107 | 2 | 49
O=C(O)/C(O)=C/C(=O)c1cn(Cc2ccc(C(F)(F)F)cc2C(F)(F)F)c2ccc(F)cc12 | – | – | inactive | – | – | –

SMILES | IC50 [1] [µM] | IC50 [2] [µM] | inhibition [3] | CC50 [4] [µM] | selectivity ratio [5] | EC50 [6] [µM]
O=C1OCC(C(=O)c2cn(Cc3ccc(C(F)(F)F)cc3)c3ccc(Cl)cc23)=C1O | 12.3 | – | 92% | – | – | –
COc1cccc2c1c(C(=O)/C=C(\O)C(=O)O)cn2Cc1ccc(F)cc1 | 36.2 | – | – | – | 70 | –
CC(C)(C)c1ccc(Cn2cc(C(=O)/C=C(\O)C(=O)O)c3cc(Cl)ccc32)cc1 | 10 | – | 88% | – | – | –
COc1ccc2c(c1)c(C(=O)C1=C(O)C(=O)OC1)cn2Cc1ccc(C(F)(F)F)cc1C(F)(F)F | 39.5 | – | 61% | – | – | –
Cc1cc(C)cc(Cn2cc(C(=O)C3=C(O)C(=O)OC3)c3cc(F)ccc32)c1 | 20.3 | – | 73% | – | – | –
COc1ccc2c(c1)c(C(=O)/C=C(\O)C(=O)O)cn2Cc1ccc(C(C)(C)C)cc1 | 91.7 | – | 65% | – | – | –
O=C1OCC(C(=O)c2cn(Cc3ccc(-c4ccccc4)cc3)c3ccc(Cl)cc23)=C1O | 21.8 | – | 80% | – | – | –
COc1ccc2c(c1)c(C(=O)C1=C(O)C(=O)OC1)cn2Cc1ccc(C(F)(F)F)cc1 | 52.2 | – | 65% | – | – | –
COc1ccc2c(c1)c(C(=O)C1=C(O)C(=O)OC1)cn2Cc1c(C)cc(C)cc1C | 33.2 | – | 82% | – | – | –
Cc1cc(C)cc(Cn2cc(C(=O)/C=C(\O)C(=O)O)c3cc(F)ccc32)c1 | – | – | 26% | – | – | –
O=C(O)/C(O)=C/C(=O)c1cn(Cc2ccc(-c3ccccc3)cc2)c2ccc(F)cc12 | 8.1 | – | 72% | – | – | –
CC(C)(C)c1ccc(Cn2cc(C(=O)/C=C(\O)C(=O)O)c3cc(F)ccc32)cc1 | – | – | 33% | – | – | –
O=C1OCC(C(=O)c2cn(Cc3ccc(-c4ccccc4)cc3)c3ccc(F)cc23)=C1O | 15.8 | – | 89% | – | – | –
O=C1OCC(C(=O)c2cn(Cc3ccc(C(F)(F)F)cc3C(F)(F)F)c3ccc(F)cc23)=C1O | – | – | 37% | – | – | –
O=C(O)/C(O)=C/C(=O)c1cn(Cc2ccc(C(F)(F)F)cc2C(F)(F)F)c2ccc(Cl)cc12 | 3.8 | – | 80% | – | – | –
CC(C)(C)c1ccc(Cn2cc(C(=O)C3=C(O)C(=O)OC3)c3cc(Cl)ccc32)cc1 | 52.5 | – | 83% | 53 | 2 | 23.4
Cc1cc(C)c(Cn2cc(C(=O)/C=C(\O)C(=O)O)c3cc(Cl)ccc32)c(C)c1 | > 100 | – | 59% | – | – | –
Cc1cc(C)cc(Cn2cc(C(=O)C3=C(O)C(=O)OC3)c3cc(Cl)ccc32)c1 | 23.1 | – | 96% | 53.5 | 3 | 16.9
Cc1cc(C)cc(Cn2cc(C(=O)/C=C(\O)C(=O)O)c3c(O)cccc32)c1 | 3.5 | – | – | 44 | 10 | 4.63
